Laboratory results taken from ChEMBL document CHEMBL1157701, “Inhibition of IkB kinase and NF-kappaB by a novel synthetic compound SK 2009” (Bioorg Med Chem, 2010).
The source made the active and inactive calls. The calls are words filed in the database; no cut-off is given here.

Experiments:
KBM5 [1] = experiment: Inhibition of TNF-alpha-induced NF-kappaB activation in human KBM5 cells at 100 uM treated for 12 hrs before TNFalpha challenge measured after 30 mins by EMSA relative to control; format: cell-based
In short: (§1)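 KBM-5 cells (1×10^6/mL) preincubated with compound for 12 h, then stimulated with 0.1 nM TNFα for 30 min. Nuclear extracts (15 μg protein) incubated with 16 fmol 32P-end-labeled 45-mer HIV LTR NF-κB oligonucleotide for 30 min at 37°C and resolved by EMSA. DMSO stock diluted in culture medium.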

[2] = Cytotoxicity against human KBM5 cells assessed as cell viability at 100 uM by trypan blue assay; format: cell-based; conditions: read-out: Activity
KBM5 [3] = experiment: Inhibition of TNF-alpha-induced NF-kappaB activation in human KBM5 cells at 100 uM treated for 12 hrs before TNFalpha challenge measured after 30 mins by EMSA; format: cell-based; in short: as §1
KBM5 [4] = experiment: Cytotoxicity against human KBM5 cells at 10 uM after 72 hrs by MTT assay; format: functional, cell-based
In short: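 MTT viability: KBM-5 cells (5000 per well) in triplicate with or without compound for 72 h at 37 °C. MTT (5 mg/ml in PBS) added for 2 h at 37 °C. Extraction buffer (20% SDS, 50% dimethylformamide) added overnight at 37 °C, then OD read at 570 nm.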

KBM5 [5] = experiment: Inhibition of TNF-alpha-induced NF-kappaB activation in human KBM5 cells treated for 12 hrs before TNFalpha challenge measured after 30 mins by EMSA; format: cell-based; in short: as §1
KBM5 [6] = experiment: Inhibition of NF-kappaB activation in human KBM5 cells at 100 uM treated for 12 hrs before TNFalpha challenge by EMSA; format: cell-based; conditions: TDE = time-dependent effect; in short: as §1
KBM5 [7] = experiment: Inhibition of NF-kappaB activation in human KBM5 cells at 100 uM treated for 12 hrs before TNFalpha challenge measured after 4 hrs by EMSA relative to control; format: cell-based
KBM5 [8] = experiment: Inhibition of NF-kappaB activation in human KBM5 cells at 100 uM treated for 12 hrs before TNFalpha challenge measured after 6 hrs by EMSA relative to control; format: cell-based
In short: (§2)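 Time course: KBM-5 cells (1×10^6/mL) exposed to 100 μM compound for varying times before 0.1 nM TNF for 30 min. Nuclear extracts (15 μg protein) were probed by EMSA with 16 fmol 32P-labeled HIV LTR κB 45-mer for 30 min at 37°C.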

KBM5 [9] = experiment: Inhibition of NF-kappaB activation in human KBM5 cells at 100 uM treated for 12 hrs before TNFalpha challenge measured after 8 hrs by EMSA relative to control; format: cell-based; in short: as §2
KBM5 [10] = experiment: Inhibition of NF-kappaB activation in human KBM5 cells at 100 uM treated for 12 hrs before TNFalpha challenge measured after 12 hrs by EMSA relative to control; format: cell-based; in short: as §2
[11] = molecular target: Transcription factor p65 (Homo sapiens) (UniProt Q04206); experiment: Inhibition of nuclear DNA binding to NF-kappaB p65 subunit in TNF-alpha-stimulated human KBM5 cells at 10 uM after 30 mins by EMSA relative to control; format: cell-based
In short: (§3)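 Direct DNA-binding test: nuclear extracts from untreated KBM-5 cells or cells given 0.1 nM TNF for 30 min were incubated for 30 min with compound at various concentrations. Binding to a 32P-labeled HIV LTR κB oligonucleotide was then assessed by EMSA.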

[12] = molecular target: Transcription factor p65 (Homo sapiens) (UniProt Q04206); experiment: Inhibition of nuclear DNA binding to NF-kappaB p65 subunit in TNF-alpha-stimulated human KBM5 cells at 25 uM after 30 mins by EMSA relative to control; format: cell-based; in short: as §3
[13] = molecular target: Transcription factor p65 (Homo sapiens) (UniProt Q04206); experiment: Inhibition of nuclear DNA binding to NF-kappaB p65 subunit in TNF-alpha-stimulated human KBM5 cells at 50 uM after 30 mins by EMSA relative to control; format: cell-based; in short: as §3
[14] = molecular target: Transcription factor p65 (Homo sapiens) (UniProt Q04206); experiment: Inhibition of nuclear DNA binding to NF-kappaB p65 subunit in TNF-alpha-stimulated human KBM5 cells at 100 uM after 30 mins by EMSA relative to control; format: cell-based; in short: as §3
KBM5 [15] = experiment: Inhibition of TNF-alpha-induced IKK activation in human KBM5 cells at 100 uM treated for 12 hrs before TNFalpha challenge by immunoprecipitation assay; format: cell-based; conditions: TDE = time-dependent effect
In short: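 KBM-5 cells (5×10^6/mL) preincubated with 100 μM compound for 12 h, then given 1 nM TNF for the indicated times. IKK immunoprecipitated from whole-cell lysates with anti-IKK-α and assayed at 30°C for 30 min: 50 mM HEPES pH 7.4, 20 mM MgCl2, 2 mM DTT, [32P]ATP, unlabeled ATP, 2 μg GST-IκBα(1-54). Phosphorylated substrate shown by SDS-PAGE/phosphorimaging; total IKK-α/β by immunoblot.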

[16] = Inhibition of cyclin D1 protein expression in TNF-alpha-stimulated human KBM5 cells at 100 uM after 6 to 24 hrs by Western blot analysis; format: functional, cell-based
In short: (§4)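 Western blot: KBM-5 lysates (30 μg protein) separated by SDS-PAGE and probed with anti-cyclin D1, Bcl-2 or VEGF (1:1000). HRP secondary (1:3000) applied for 2 h, detection by ECL, bands quantified by densitometry.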

KBM5 [17] = experiment: Inhibition of Bcl-2 protein expression in TNF-alpha-stimulated human KBM5 cells at 100 uM after 6 to 24 hrs by Western blot analysis; format: functional, cell-based; in short: as §4
[18] = Inhibition of VEGF protein expression in TNF-alpha-stimulated human KBM5 cells at 100 uM after 6 to 24 hrs by Western blot analysis; format: functional, cell-based; in short: as §4
KBM5 [19] = experiment: Inhibition of NF-kappaB activation in human KBM5 cells at 5 to 100 uM treated for 12 hrs in absence of TNFalpha by EMSA
KBM5 [20] = experiment: Intrinsic activity at IKK in TNF-alpha-stimulated human KBM5 cells at 10 to 100 uM added directly to IKK immune complexes in vitro by immunoprecipitation assay

Chain of Transcription factor p65 (Homo sapiens) (Q04206 whole entry): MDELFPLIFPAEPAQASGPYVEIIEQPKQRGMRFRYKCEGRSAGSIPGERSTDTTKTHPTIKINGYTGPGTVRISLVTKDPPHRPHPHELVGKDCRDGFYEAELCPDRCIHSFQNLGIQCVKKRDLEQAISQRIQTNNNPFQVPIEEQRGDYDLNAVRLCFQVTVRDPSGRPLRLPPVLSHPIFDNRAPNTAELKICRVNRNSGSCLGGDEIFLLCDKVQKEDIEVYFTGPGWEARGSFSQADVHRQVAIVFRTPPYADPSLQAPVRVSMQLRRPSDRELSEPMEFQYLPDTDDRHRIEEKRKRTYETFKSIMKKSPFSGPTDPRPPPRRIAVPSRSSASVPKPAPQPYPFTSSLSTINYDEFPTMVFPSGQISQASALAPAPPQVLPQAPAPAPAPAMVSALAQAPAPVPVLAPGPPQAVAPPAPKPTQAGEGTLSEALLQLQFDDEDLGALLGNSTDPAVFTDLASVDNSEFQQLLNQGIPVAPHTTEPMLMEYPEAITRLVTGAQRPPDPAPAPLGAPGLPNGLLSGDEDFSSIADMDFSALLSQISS

Row | Compound | fold change (FC) (KBM5 [1]) | viability at 100 µM [2] | inhibition (KBM5 [3]) | Activity (KBM5 [4]) | also measured
1 | CCCCCCCCCCCCCC[C@H]1COC(=O)C[C@H]1O | 3.6 | 95% | 30% | Active | 
2 | CCCCCCCC[C@H](C(=O)N1C(=O)OC[C@@H]1Cc1ccccc1)[C@H](O)CCOCc1ccccc1 | 1.3 | 98% |  | Active | 
3 | CCCCCCCCCC(=O)N1C(=O)OC[C@@H]1Cc1ccccc1 | 2.4 | 97% |  | Active | 
4 | CCCCCCCC[C@H](CO)[C@H](O)CCOCc1ccccc1 | 1.1 | 97% |  | Active | 
5 | CCCCCCC[C@H](CO)[C@H](O)CCOCc1ccccc1 | 4.5 | 98% | 100% | Active | inhibition (KBM5 [5]): Dose-dependent effect; inhibition (KBM5 [6]): tde; fold change (FC) (KBM5 [7]): 4.2; fold change (FC) (KBM5 [8]): 3.1; fold change (FC) (KBM5 [9]): 2.5; fold change (FC) (KBM5 [10]): 1; fold change (FC) [11]: 3.8; fold change (FC) [12]: 3.9; fold change (FC) [13]: 3.8; fold change (FC) [14]: 3.9; inhibition (KBM5 [15]): tde; inhibition [16]: Active; inhibition (KBM5 [17]): Active; inhibition [18]: Active; inhibition (KBM5 [19]): inactive; Activity (KBM5 [20]): inactive
6 | CCCCCCCC[C@@H]1COC(C)(C)O[C@@H]1CCOCc1ccccc1 | 1.4 | 97% |  | Active | 
